# Active and inactive are the calls of the source. The rule behind the calls is not given here.
# Experiments:
# [1] = Production of nitric oxide by in vitro Griess assay; assay type: functional
# Outline: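 NO release estimated as nitrite by Griess reaction in vitro: chromophore formed for 10 min at 30 °C, absorbance at 540 nm, reported as ng/ml.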
# Homo sapiens [2] = species: Homo sapiens; experiment: Protective effect on anti-Fas induced apoptosis in human Hep3b p53-/- cells 0.1 uM by LDH assay; assay type: functional, cell-based
# Homo sapiens [3] = species: Homo sapiens; experiment: Protective effect on anti-Fas induced apoptosis in human Hep3b p53-/- cells 10 nM by LDH assay; assay type: functional, cell-based
# HepG2 [4] = experiment: Inhibition of anti-Fas induced apoptosis in human HepG2 cells at 10 nM by LDH assay; assay type: functional, cell-based
# Outline: (§1)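 HepG2 cells, 10^4/well in triplicate, in phenol-red-free DMEM with 4% FCS and 2 µg/ml cycloheximide. Apoptosis induced with anti-Fas (CH-11 at 50 ng/ml or DX2 at 1.5 µg/ml) with or without test agent, 18 h at 37 °C, 5% CO2. Supernatant LDH activity read at O.D. 490/650. Untreated cells and 1% Triton X-100 served as 0% and 100% cytotoxicity references for % protection. Means of three independent experiments.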
# HepG2 [5] = experiment: Inhibition of anti-Fas induced apoptosis in human HepG2 cells at 1 nM by LDH assay; assay type: functional, cell-based; outline: as §1
# Homo sapiens [6] = species: Homo sapiens; experiment: Protective effect on anti-Fas induced apoptosis in human Hep3b p53-/- cells 1 nM by LDH assay; assay type: functional, cell-based
# HepG2 [7] = experiment: Inhibition of anti-Fas induced apoptosis in human HepG2 cells at 0.1 uM by LDH assay; assay type: functional, cell-based; outline: as §1
# HepG2 [8] = experiment: Protective effect on anti-Fas induced apoptosis in human HepG2 cells by LDH assay; assay type: functional; outline: as §1
# HepG2 [9] = experiment: Inhibition of anti-Fas induced apoptosis in human HepG2 cells at 0.1 nM by LDH assay; assay type: functional, cell-based; outline: as §1
# Homo sapiens [10] = species: Homo sapiens; experiment: Protective effect on anti-Fas induced apoptosis in human Hep3b p53-/- cells 0.1 nM by LDH assay; assay type: functional, cell-based
# Rattus norvegicus [11] = experiment: Inhibition of CCl4-induced hepatic fibrosis in rat at 128 mg/kg, po; assay type: functional, organism-based; design: dose 128 mg/kg
# Rattus norvegicus [12] = experiment: Inhibition of CCl4-induced liver damage in rat at 128 mg/kg, po; assay type: functional, organism-based; design: dose 128 mg/kg
structure (smiles),measurement,setting,value
CC1(C)CC[C@]2(C(=O)Oc3ccc(/C=C/C(=O)OCCCCO[N+](=O)[O-])cc3)CC[C@]3(C)C(=CC[C@@H]4[C@@]5(C)CC[C@H](OC(=O)C(F)(F)F)C(C)(C)[C@@H]5CC[C@]43C)[C@@H]2C1,Activity,[1],20 ng/mL
same,Activity,Homo sapiens [2],Active
COc1cc(C(=O)OCCCCO[N+](=O)[O-])ccc1OC(=O)[C@]12CCC(C)(C)C[C@H]1C1=CC[C@@H]3[C@@]4(C)CC[C@H](OC(=O)C(F)(F)F)C(C)(C)[C@@H]4CC[C@@]3(C)[C@]1(C)CC2,Activity,[1],28 ng/mL
CC1(C)CC[C@]2(C(=O)Oc3ccc(/C=C/C(=O)OCCCO[N+](=O)[O-])cc3)CC[C@]3(C)C(=CC[C@@H]4[C@@]5(C)CC[C@H](OC(=O)C(F)(F)F)C(C)(C)[C@@H]5CC[C@]43C)[C@@H]2C1,Activity,[1],18 ng/mL
same,Activity,Homo sapiens [3],Active
same,Activity,HepG2 [4],Active
COc1cc(/C=C/C(=O)OCCCCO[N+](=O)[O-])ccc1OC(=O)[C@]12CCC(C)(C)C[C@H]1C1=CC[C@@H]3[C@@]4(C)CC[C@H](OC(=O)C(F)(F)F)C(C)(C)[C@@H]4CC[C@@]3(C)[C@]1(C)CC2,Activity,[1],12 ng/mL
same,Activity,HepG2 [5],Active
same,Activity,Homo sapiens [6],Active
COc1cc(/C=C/C(=O)OCCCCCCO[N+](=O)[O-])ccc1OC(=O)[C@]12CCC(C)(C)C[C@H]1C1=CC[C@@H]3[C@@]4(C)CC[C@H](OC(=O)C(F)(F)F)C(C)(C)[C@@H]4CC[C@@]3(C)[C@]1(C)CC2,Activity,[1],21 ng/mL
same,Activity,Homo sapiens [2],Active
same,Activity,HepG2 [7],Active
COc1cc(/C=C/C(=O)OCCCCO[N+](=O)[O-])ccc1OC(=O)CC[C@@H](C)[C@H]1CC[C@H]2[C@H]3C(CC[C@]12C)[C@@]1(C)CC[C@@H](O)C[C@H]1C[C@@H]3O (stereo partly drawn),Activity,HepG2 [8],33.4%
COc1cc(/C=C/C(=O)OCCCO[N+](=O)[O-])ccc1OC(=O)[C@]12CCC(C)(C)C[C@H]1C1=CC[C@@H]3[C@@]4(C)CC[C@H](OC(=O)C(F)(F)F)C(C)(C)[C@@H]4CC[C@@]3(C)[C@]1(C)CC2,Activity,[1],12 ng/mL
same,Activity,HepG2 [9],Active
same,Activity,Homo sapiens [10],Active
same,Activity,Rattus norvegicus [11],Active
same,Activity,Rattus norvegicus [12],Active

# Source: ChEMBL document CHEMBL1144656, “Synthesis and biological evaluation of nitric oxide-releasing derivatives of oleanolic acid as inhibitors of HepG2 cell apoptosis” (2007)
